Drawing on ChEMBL document CHEMBL1145351, “Squalene-derived flexible linkers for bioactive peptides” (Bioorg Med Chem Lett, 2007), this text covers IC50 and Activity for seven compounds.

Calls of active or inactive are those of the source. The calls are words filed in the database; no cut-off is given here.

The target in assay [1] is T1, Melanocortin receptor 4 (Homo sapiens, UniProt P32245). The experiment in a line: Displacement of Eu-NDP-alpha-MSH from human melanocortin 4 receptor expressed in HEK293 cells. The class given is cell-based. The essentials: (§1)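 HEK293 cells overexpressing hMC4R, plated at 12,000 cells/well and grown 3 days. Incubated 40 min at 37 °C, washed 4 times in Tris-HCl/BSA/NaCl, then enhancement solution added for 30 min at 37 °C before time-resolved Eu read-out. IC50 averaged over n independent experiments, each in quadruplicate.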
T1 sequence (P32245 whole entry): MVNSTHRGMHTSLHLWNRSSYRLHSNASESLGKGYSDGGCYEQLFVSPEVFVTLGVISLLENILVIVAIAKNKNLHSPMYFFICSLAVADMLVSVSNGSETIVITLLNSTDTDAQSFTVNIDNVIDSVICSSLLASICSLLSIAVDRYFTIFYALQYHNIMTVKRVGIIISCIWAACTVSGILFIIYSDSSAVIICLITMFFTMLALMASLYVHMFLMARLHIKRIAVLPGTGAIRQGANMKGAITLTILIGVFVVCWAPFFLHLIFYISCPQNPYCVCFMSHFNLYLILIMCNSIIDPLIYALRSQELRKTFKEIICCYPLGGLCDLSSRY

Assay [2] has as its target T1, Melanocortin receptor 4. The experiment in a line: Displacement of Eu-NDP-alpha-MSH from human melanocortin 4 receptor expressed in HEK293 cells at 1 pM to 10 uM. Format: cell-based. Put shortly: as §1

Broadly, the IC50 is the concentration at which inhibition is half-maximal. High values mean lower potency, low ones higher potency. As to `CC(C)C(O)CCC(C)C(O)CCC(C)C(O)CCC(OCCCCCCn1cc(CCCC(=O)N[C@@H](Cc2cnc[nH]2)C(=O)N[C@H](Cc2ccccc2)C(=O)N[C@@H](CCCN=C(N)N)C(=O)N[C@@H](Cc2c[nH]c3ccccc23)C(N)=O)nn1)C(C)CCC(O)C(C)CCC(O)C(C)C` (some centres not stated), the IC50 at Melanocortin receptor 4 [1] amounted to 3300 nM.

Regarding `C#CCCCC(=O)N[C@@H](CO)C(N)=O`, at Melanocortin receptor 4 [2], the outcome was inactive. For the compound `C#CCCCC(=O)N[C@@H](Cc1cnc[nH]1)C(=O)N[C@H](Cc1ccccc1)C(=O)N[C@@H](CCCNC(=N)N)C(=O)N[C@@H](Cc1c[nH]c2ccccc12)C(N)=O`, the IC50 at Melanocortin receptor 4 [1] worked out at 900 nM.

As to `N=C(N)NCCC[C@H](NC(=O)C(Cc1ccccc1)NC(=O)[C@@H](N)Cc1cnc[nH]1)C(=O)N[C@@H](Cc1c[nH]c2ccccc12)C(=O)O` (stereo in doubt), the IC50 at Melanocortin receptor 4 [1] stood at 1100 nM. For the compound `CC(C)C(O)CCC(C)C(O)CCC(C)C(O)CCC(OCCCCCCn1cc(CCCC(=O)N[C@@H](CO)C(N)=O)nn1)C(C)CCC(O)C(C)CCC(O)C(C)C` (some centres not stated), on Melanocortin receptor 4 [2], the result was inactive. For the compound `CC(C)C(O)CCC(C)C(O)CCC(C)C(CCC(O)C(C)CCC(O)C(C)CCC(OCCCCCCn1cc(CCCC(=O)N[C@@H](CO)C(N)=O)nn1)C(C)C)OCCCCCCn1cc(CCCC(=O)N[C@@H](CO)C(N)=O)nn1` (some centres not stated), on Melanocortin receptor 4 [2], the result was inactive. On to `CC(C)C(O)CCC(C)C(O)CCC(C)C(CCC(O)C(C)CCC(O)C(C)CCC(OCCCCCCn1cc(CCCC(=O)N[C@@H](Cc2cnc[nH]2)C(=O)N[C@@H](Cc2ccccc2)C(=O)N[C@@H](CCCNC(=N)N)C(=O)N[C@@H](Cc2c[nH]c3ccccc23)C(N)=O)nn1)C(C)C)OCCCCCCn1cc(CCCC(=O)N[C@@H](Cc2cnc[nH]2)C(=O)N[C@@H](Cc2ccccc2)C(=O)NC(CCCNC(=N)N)C(=O)N[C@@H](Cc2c[nH]c3ccccc23)C(N)=O)nn1` (single isomer, unassigned), for which the IC50 on Melanocortin receptor 4 [1] amounted to 400 nM.
